According to ChEMBL document CHEMBL4325887, “Lipophilic Permeability Efficiency Reconciles the Opposing Roles of Lipophilicity in Membrane Permeability and Aqueous Solubility” (J Med Chem, 2018):
In brackets after ≈: the same amount, converted by molar mass. Where a SMILES comes first, the peptide text is derived from it. [ ]: non-standard residue; d: D form. NMeY = CN[C@@H](Cc1ccc(O)cc1)C(=O)O; NMeF = CN[C@@H](Cc1ccccc1)C(=O)O; dNMeF = CN[C@H](Cc1ccccc1)C(=O)O; NMeA = CN[C@@H](C)C(=O)O; dNMeA = CN[C@H](C)C(=O)O; Sar = CNCC(=O)O

Experiments:
[1] = Thermodynamic aqueous solubility of compound in pH 7.4 PBS by UPLC-MS analysis; format: physicochemical; settings: PBS pH 7.4, pH 7.4; read-out: Therm_solubility
[2] = 1,9-decadiene/aqueous buffer solution partition coefficient, log D of the compound in PBS at pH 7.4 by shake flask method; format: physicochemical
[3] = Apparent permeability in low-efflux MDCK2 cells at 2 uM by lucifer yellow dye-based UPLC-MS analysis; format: ADME, cell-based, Canis lupus familiaris, MDCK-II; settings: dog, MDCK
[4] = Apparent permeability in human Caco2 cells; format: ADME, cell-based; settings: Caco-2
Method in brief: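 Apical-to-basolateral permeation (Papp, ×10-6 cm/s) was measured in quadruplicate. Compound was quantified by selected-mass UPLC-MS.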

[5] = Apparent permeability of compound in pH 7.4 PBS after 16 hrs by PAMPA assay; format: ADME

Structure (SMILES) | solubility thermodynamic [1] [µM] | logD hydrocarbon water [2] | Papp at 2 µM [3] [×10⁻⁶ cm/s] | Papp [4] [×10⁻⁶ cm/s] | Papp at 16 h [5] [×10⁻⁶ cm/s]
C/C=C/C[C@@H](C)[C@H]1OC(=O)[C@H](C(C)C)N(C)C(=O)[C@H](CC(C)C)N(C)C(=O)[C@H](CC(C)C)N(C)C(=O)[C@@H](C)NC(=O)[C@H](C)NC(=O)[C@H](CC(C)C)N(C)C(=O)[C@H](C(C)C)NC(=O)[C@H](CC(C)C)N(C)C(=O)CN(C)C(=O)[C@H](CC)NC(=O)[C@H]1NC | 2.2 (≈ 2.65 µg/mL) | 2.61 | – | – | –
CC[C@@H]1NC(=O)[C@H](CC(C)C)N(C)C(=O)[C@H](C(C)C)N(C)C(=O)[C@H](CC(C)C)N(C)C(=O)[C@H](CC(C)C)N(C)C(=O)[C@@H](C)NC(=O)[C@H](C)NC(=O)[C@H](CC(C)C)N(C)C(=O)[C@H](C(C)C)NC(=O)[C@H](CC(C)C)N(C)C(=O)CN(C)C1=O | 22 (≈ 25.2 µg/mL) | 3.94 | 1.8 | – | –
CC[C@H]1OC(=O)[C@H](C)[C@@H](O[C@H]2C[C@@](C)(OC)[C@@H](O)[C@H](C)O2)[C@H](C)[C@@H](O[C@@H]2O[C@H](C)C[C@H](N(C)C)[C@H]2O)[C@](C)(O)C[C@@H](C)C(=O)[C@H](C)[C@@H](O)[C@]1(C)O [ERYTHROMYCIN] | – | -3.9 | – | 1 to 3 | –
CC(C)C[C@@H]1NC(=O)[C@H](C)NC(=O)[C@H](Cc2ccc(O)cc2)N(C)C(=O)[C@H](Cc2ccccc2)NC(=O)CN(C)C(=O)[C@@H]2CCCN2C(=O)[C@@H](Cc2ccccc2)N(C)C1=O (cyclo(AL[dNMeF]P[Sar]F[NMeY])) | 10 (≈ 8.38 µg/mL) | -2.44 | – | – | 0.2
CC[C@H]1OC(=O)[C@H](C)[C@@H](O[C@H]2C[C@@](C)(OC)[C@@H](O)[C@H](C)O2)[C@H](C)[C@@H](O[C@@H]2O[C@H](C)C[C@H](N(C)C)[C@H]2O)[C@](C)(O)C[C@@H](C)CN(C)[C@H](C)[C@@H](O)[C@]1(C)O [AZITHROMYCIN] | – | – | – | 1 to 3 | –
CC[C@H](C)[C@@H]1NC(=O)[C@H](C)N(C)C(=O)[C@H](Cc2ccccc2)NC(=O)CN(C)C(=O)[C@@H]2CCCN2C(=O)[C@@H](Cc2ccccc2)N(C)C(=O)[C@H](CC(C)C)NC1=O (cyclo(F[NMeA]IL[dNMeF]P[Sar])) | 16 (≈ 12.6 µg/mL) | 0.71 | – | – | 5.9
CC[C@H]1OC(=O)[C@H](C)[C@@H](O[C@H]2C[C@@](C)(OC)[C@@H](O)[C@H](C)O2)[C@H](C)[C@@H](O[C@@H]2O[C@H](C)C[C@H](N(C)C)[C@H]2O)[C@](C)(O)C[C@@H](C)/C(=N/OCOCCOC)[C@H](C)[C@@H](O)[C@]1(C)O | – | – | – | > 10 | –
CC[C@H](C)[C@@H]1NC(=O)[C@H](Cc2ccc(O)cc2)N(C)C(=O)[C@H](Cc2ccccc2)NC(=O)CN(C)C(=O)[C@H](C)N(C)C(=O)[C@@H](Cc2ccccc2)N(C)C(=O)[C@H](CC(C)C)NC1=O (cyclo(F[NMeY]IL[dNMeF][NMeA][Sar])) | 37 (≈ 32.1 µg/mL) | 0.92 | – | – | 7.8
CC[C@H]1OC(=O)[C@H](C)[C@@H](O[C@H]2C[C@@](C)(OC)[C@@H](O)[C@H](C)O2)[C@H](C)[C@@H](O[C@@H]2O[C@H](C)C[C@H](N(C)C)[C@H]2O)[C@](C)(OC)C[C@@H](C)C(=O)[C@H](C)[C@@H](O)[C@]1(C)O [CLARITHROMYCIN] | – | – | – | > 10 | –
C/C=C/C[C@@H](C)[C@@H](O)[C@H]1C(=O)N[C@@H](C)C(=O)N(C)CC(=O)N(C)[C@@H](CC(C)C)C(=O)N[C@@H](C(C)C)C(=O)N(C)[C@@H](CC(C)C)C(=O)N[C@@H](C)C(=O)N[C@H](C)C(=O)N(C)[C@@H](CC(C)C)C(=O)N(C)[C@@H](CC(C)C)C(=O)N(C)[C@@H](C(C)C)C(=O)N1C | 27 (≈ 32.1 µg/mL) | 3.18 | 1.4 | – | –
CC[C@H](C)[C@@H]1NC(=O)[C@H](Cc2ccc(O)cc2)N(C)C(=O)[C@H](Cc2ccccc2)NC(=O)CN(C)C(=O)[C@@H]2CCCN2C(=O)[C@@H](Cc2ccccc2)N(C)C(=O)[C@H](C)NC1=O (cyclo(A[dNMeF]P[Sar]F[NMeY]I)) | 9 (≈ 7.54 µg/mL) | -1.52 | – | – | –
CC[C@H](C)[C@@H]1NC(=O)[C@H](Cc2ccc(O)cc2)N(C)C(=O)[C@H](Cc2ccccc2)NC(=O)CN(C)C(=O)[C@@H]2CCCN2C(=O)[C@@H](Cc2ccccc2)N(C)C(=O)[C@H](CC(C)C)NC1=O [CORDYHEPTAPEPTIDE A] (cyclo(F[NMeY]IL[dNMeF]P[Sar])) | 0.45 (≈ 0.396 µg/mL) | -0.13 | – | – | –
C/C=C/C[C@@H](C)[C@@H](OC(C)=O)[C@H]1C(=O)N[C@@H](CC)C(=O)N(C)CC(=O)N(C)[C@@H](CC(C)C)C(=O)N[C@@H](C(C)C)C(=O)N(C)[C@@H](CC(C)C)C(=O)N[C@@H](C)C(=O)N[C@H](C)C(=O)N(C)[C@@H](CC(C)C)C(=O)N(C)[C@@H](CC(C)C)C(=O)N(C)[C@@H](C(C)C)C(=O)N1C | 0.005 (≈ 0.00622 µg/mL) | 4.14 | – | – | –
C/C=C/C[C@@H](C)[C@@H](O)[C@H]1C(=O)N[C@@H](C(C)C)C(=O)N(C)CC(=O)N(C)[C@@H](CC(C)C)C(=O)N[C@@H](C(C)C)C(=O)N(C)[C@@H](CC(C)C)C(=O)N[C@@H](C)C(=O)N[C@H](C)C(=O)N(C)[C@@H](CC(C)C)C(=O)N(C)[C@@H](CC(C)C)C(=O)N(C)[C@@H](C(C)C)C(=O)N1C | 0.12 (≈ 0.146 µg/mL) | 3.86 | 0.7 | – | –
CC[C@H](C)[C@@H]1NC(=O)[C@H](Cc2ccccc2)N(C)C(=O)[C@H](Cc2ccccc2)NC(=O)CN(C)C(=O)[C@@H]2CCCN2C(=O)[C@@H](Cc2ccccc2)N(C)C(=O)[C@H](CC(C)C)NC1=O (cyclo(F[NMeF]IL[dNMeF]P[Sar])) | 2.3 (≈ 1.99 µg/mL) | 2.13 | – | – | 2.3
C/C=C/C[C@@H](C)[C@@H](O)[C@H]1C(=O)N[C@@H]([C@@H](C)O)C(=O)N(C)CC(=O)N(C)[C@@H](CC(C)C)C(=O)N[C@@H](C(C)C)C(=O)N(C)[C@@H](CC(C)C)C(=O)N[C@@H](C)C(=O)N[C@H](C)C(=O)N(C)[C@@H](CC(C)C)C(=O)N(C)[C@@H](CC(C)C)C(=O)N(C)[C@@H](C(C)C)C(=O)N1C | 33 (≈ 40.2 µg/mL) | 2.43 | 0.5 | – | –
CC[C@@H]1NC(=O)[C@H](CC(C)C)N(C)C(=O)[C@H](CC)N(C)C(=O)[C@H](CC(C)C)N(C)C(=O)[C@H](CC(C)C)N(C)C(=O)[C@@H](C)NC(=O)[C@H](C)NC(=O)[C@H](CC(C)C)N(C)C(=O)[C@H](C(C)C)NC(=O)[C@H](CC(C)C)N(C)C(=O)CN(C)C1=O | 10 (≈ 11.3 µg/mL) | 3.64 | 2.7 | – | –
CC(C)C[C@@H]1NC(=O)[C@H](C(C)C)NC(=O)[C@H](Cc2ccc(O)cc2)N(C)C(=O)[C@H](Cc2ccccc2)NC(=O)CN(C)C(=O)[C@@H]2CCCN2C(=O)[C@@H](Cc2ccccc2)N(C)C1=O [Cordyheptapeptide C] | 2.7 (≈ 2.34 µg/mL) | -0.43 | – | – | 1.9
CC[C@H](C)[C@@H]1NC(=O)[C@H](Cc2ccc(O)cc2)N(C)C(=O)[C@H](Cc2ccccc2)NC(=O)CN(C)C(=O)[C@@H]2CCCN2C(=O)[C@@H](C)N(C)C(=O)[C@H](CC(C)C)NC1=O (cyclo(F[NMeY]IL[dNMeA]P[Sar])) | – | -1.71 | – | – | 1.3
CC[C@H](C)[C@@H]1NC(=O)[C@H](Cc2ccc(O)cc2)N(C)C(=O)[C@H](C)NC(=O)CN(C)C(=O)[C@@H]2CCCN2C(=O)[C@@H](Cc2ccccc2)N(C)C(=O)[C@H](CC(C)C)NC1=O (cyclo(A[NMeY]IL[dNMeF]P[Sar])) | 17 (≈ 13.7 µg/mL) | -1.78 | – | – | –
